KCNK3 block – human KCNK3 channel inhibitors, primary screen, CHO cells, FluxOR thallium flux, B-score; actives 0.84% (n = 340,000); AID 602410, 2012; FluxOR fluorescence; active compounds read low; B-score at 10 µM;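 active = B-score under library mean minus 4 SD, starting fluorescence ratio at most library mean plus 5 SD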;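 also: more negative B-score means stronger inhibition of thallium flux through KCNK3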
KCNQ1 inh – inhibitors of human KCNQ1 channel, primary screen, cell-based, thallium flux, high-throughput; Potassium voltage-gated channel subfamily KQT member 1 (Homo sapiens), P51787; CHO-K1 KCNQ1, FluxOR thallium flux fluorescence; active compounds read high; B-score at 10 µM; actives 1.3% (n = 310,000);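 active = compounds whose thallium flux B-score, printed positive for inhibition, exceeds three library SD while starting fluorescence stays within three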;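 also: channel opened by potassium depolarization with thallium stimulus after 20 min compound exposure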
Kir21 inh – inhibitors of mouse Kir2.1 inward-rectifier potassium channel | HEK293-Kir2.1, FluxOR thallium flux fluorescence; active compounds read low | B-score at 10 µM | actives 0.85% (n = 310,000);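 active = fluorescence ratio B-score at or below minus 3 SD of library scores, with starting-brightness B-score within 2 SD, cut at about -4.2 in these data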;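 also: channel flux triggered by added potassium and thallium sulfate stimulus; B-score of peak minus minimum fluorescence over baseline after thallium stimulus; more negative B-score means stronger Kir2.1 block with less thallium influx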
KCNK9 inh – KCNK9 potassium channel inhibitors, primary screen, HEK293 cells, thallium flux; Potassium channel subfamily K member 9 (Homo sapiens), Q9NPC2; FluxOR thallium flux fluorescence; active compounds read low; B-score at 10 µM; actives 1.2% (n = 310,000); AID 488922, 2010;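 active = ratio B-score over 3 SD below the library mean, with starting fluorescence within 5 SD of its mean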;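 also: negative B-score means less thallium flux so channel inhibition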
Target sequence (Q9NPC2 whole entry, looked up): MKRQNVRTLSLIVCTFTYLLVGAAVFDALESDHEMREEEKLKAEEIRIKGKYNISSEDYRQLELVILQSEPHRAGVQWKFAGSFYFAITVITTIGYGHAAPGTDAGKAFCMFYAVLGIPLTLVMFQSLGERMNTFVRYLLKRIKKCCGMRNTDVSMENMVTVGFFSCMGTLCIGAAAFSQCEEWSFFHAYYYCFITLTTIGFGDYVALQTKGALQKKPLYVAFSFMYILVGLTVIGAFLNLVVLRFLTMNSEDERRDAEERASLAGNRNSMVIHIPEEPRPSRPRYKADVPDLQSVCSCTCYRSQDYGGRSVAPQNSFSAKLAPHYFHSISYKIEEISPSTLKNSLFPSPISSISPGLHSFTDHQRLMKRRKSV
hERG rescue – hERG rescue from dofetilide block, primary screen, cell-based, CHO-hERG, FluxOR thallium flux, dofetilide IC70; Voltage-gated inwardly rectifying potassium channel KCNH2 (Homo sapiens), Q12809; dofetilide IC70 present; activation (rescue from dofetilide block), less the hit threshold, % at 10 µM; actives 0.51% (n = 310,000); AID 1511, 2009;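 active = activation above the mean of controls blocked by dofetilide plus 5 SD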;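 also: thallium influx through hERG after potassium depolarization seen as dye fluorescence rise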
KCNQ1 act – potentiators or activators of KCNQ1 channel, primary screen, cell-based, thallium flux, high-throughput; actives 0.35% (n = 310,000); B-score at 10 µM; AID 2648, 2010; Potassium voltage-gated channel subfamily KQT member 1 (Homo sapiens), P51787; CHO-K1 KCNQ1, thallium flux FluxOR fluorescence; active compounds read high;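 active = fluorescence ratio B-score, a plate-corrected score, at least three library SD, with initial intensity B-score within 5 SD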
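System: Stable KCNQ1 CHO-K1 line | Incubation: 90 min dye loading and 20 min compound exposure, both at room temperature | Measure: Ratio B score | Medium: Assay buffer for compound exposure, DMSO matched across wells | Compound dosing: Single-concentration screen | Probe or stimulus: K+/Tl+ depolarizing stimulus | Measured by: Kinetic FluxOR fluorescence, 10 s baseline plus 110 s post-stimulus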
Numbers without * were called inactive; i = inactive; x = no result shown. In the library only some 3.8% were active in any assay of this set; here they are far more common.

SMILES	KCNK3 block	KCNQ1 inh	Kir21 inh	KCNK9 inh	hERG rescue	KCNQ1 act
CCOc1ccccc1C(=O)Nc1ccccc1O	i	i	1.4	-6.7*	-20	i
C/C(=N\Nc1nc(N2CCCCCC2)nc(N2CCCCCC2)n1)c1ccccc1	i	14*	-1.7	i	-13	i
COc1ccc(C(=O)C(/C=N/O)=N/Nc2ccc(F)cc2)cc1	i	10*	-0.39	i	-9	i
COc1ccc2[nH]cc(CCn3ccc(O)c(C/C=C/c4ccccc4)c3=O)c2c1	i	i	-0.01	i	-18	i
COc1cc(CNCc2ccccn2)ccc1OCc1cccc(Cl)c1	i	i	-7.6*	i	-9	i
O=C(CCN=C1NS(=O)(=O)c2ccccc21)OCc1cccc(Cl)c1	i	i	-1.3	i	-17	i
O=C(CN1CCN(c2ccccn2)CC1)N1c2ccccc2CCc2ccccc21	i	i	-0.55	i	-15	i
Cc1ccc(S(=O)(=O)c2c(C)nn(C(C)(C)C)c2OC(=O)C(C)C)cc1	i	i	0.55	i	-16	i
CCCn1c(=O)n(C)c(=O)c2c(SCC(=O)Nc3cc(C)on3)nc(C(C)(C)C)nc21	i	x	x	x	x	x
Cc1cc(C(=O)N2CCCC(N3CCN(c4cccc(Cl)c4)CC3)C2)nn1C (stereo not drawn)	i	i	0.57	i	-6	i
CC(=O)Nc1ccc(C(=O)CN2CCN(c3ccccc3)CC2)cc1	i	i	0.45	i	-12	i
CC(C)(C)OC(=O)C[C@H]1C/C=C\C[C@H](CC(=O)NCCO)C(=O)N[C@@H](Cc2ccccc2)COC1=O	i	x	x	x	x	x
O=C(CSc1nnc(-c2ccncc2)n1Cc1ccco1)Nc1ccccc1F	i	i	-1.6	-6.9*	-6	i
CCN(CC)S(=O)(=O)c1ccc(C(=O)NNC(=O)C2COc3ccccc3O2)cc1 (stereo not drawn)	i	x	x	x	x	x
O=C(c1ccccc1F)N(Cc1nc2ccccc2c(=O)[nH]1)C1CCCC1	i	i	-1.7	i	-1	i
Oc1oc(-c2cccc3ccccc23)nc1/C=N/c1nccs1	i	i	0.16	i	19*	12*
O=C(O)COc1ccc(/C=C/c2nc(-c3ccccc3O)n[nH]2)cc1	i	i	0.59	i	-7	i
CCOC(=O)c1c(NC(=O)CSc2nnnn2CC)sc(C)c1C	i	i	-0.25	-7.7*	-7	i
Cc1ccc(S(=O)(=O)NCCSc2nnnn2-c2ccccc2)cc1	i	i	-7.1*	i	0	i
C=CCn1c(-c2cc(-c3ccc(C)cc3)nc3ccccc23)n[nH]c1=S	i	i	-0.02	i	5.8*	i
C=CCc1cc(Cl)ccc1OCCCNCCO	i	i	-5.4*	i	-6	i
O=C(CSc1nnc(COc2ccc(F)cc2)o1)N1c2ccccc2CCc2ccccc21	i	i	1.6	-13*	-10	i
CC(C)(C)OC(=O)NC(CNCc1ccccc1)Cc1ccccc1 (stereo not drawn)	i	i	-1	i	-9	i
COC(=O)c1c(C)[nH]c(C(=O)OCC(=O)c2c(N)n(CC(C)C)c(=O)n(C)c2=O)c1C	i	x	x	x	x	x
CCCCn1nc2cc(C(=O)NCc3ccc(OC)cc3)ccc2c1OCC	i	i	-5.1*	i	3	i
Cc1ccc(C)n1-c1sc2c(c1C#N)CCC(C)C2 (stereo not drawn)	i	i	0.95	-7.4*	-5	i
Cc1cc(N2CC(C)OC(C)C2)n2cc(-c3ccccc3)nc2n1 (stereo not drawn)	i	i	-0.19	i	-9	i
O=C(OCCc1cc2ccccc2c(=O)o1)c1cccc(Br)c1	-8.8*	x	x	x	x	x

Compound activity as filed in PubChem.
